In ChEMBL document CHEMBL1157181, “Novel antioxidant agents deriving from molecular combination of Vitamin C and NO-donor moieties” (Bioorg Med Chem, 2008):
The source made the active and inactive calls. The rule behind the calls is not given here.

What was measured:
Hepatocyte [1] = assay: Antioxidant activity Wistar rat hepatocyte membrane assessed as Fe(3+)-ADP/NADPH-induced lipid peroxidation by TBA assay; type: functional, cell-based
Summary of the method: (§1)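 Microsomes from male Wistar rat liver (180–200 g) in Tris-HCl/KCl pH 7.4 (2 mg protein/mL) with ADP 1 mM and FeCl3 50 μM, plus compound in DMSO (≤5%). Peroxidation started with NADPH 0.4 mM at 37 °C and sampled to 30 min. TBARS read at 543 nm against an MDA standard. Inhibition is taken from the 30-min plateau, with IC50 by nonlinear regression.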

Aorta [2] = assay: Vasorelaxation activity in Wistar rat thoracic aorta assessed as inhibition of L-phenylephrine-induced contraction; type: functional, tissue-based
Summary of the method: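 Endothelium-denuded thoracic aorta strips from male Wistar rats (180–200 g) equilibrated 120 min and contracted with 1 μM L-phenylephrine. At plateau, cumulative concentrations of the test agent are added. EC50 is given ± SEM (μM).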

Aorta [3] = assay: Vasorelaxation activity in Wistar rat thoracic aorta assessed as inhibition of L-phenylephrine-induced contraction in presence of 1 uM 1H-[1,2,4]oxadiazolo[4,3-a]quinoxalin-1-one; type: functional, tissue-based
Summary of the method: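 Denuded Wistar rat aortic strips with 1 μM ODQ added to the bath 5 min before contraction with 1 μM L-phenylephrine. Cumulative relaxant concentrations are added at plateau, and EC50 is given ± SEM (μM).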

[4] = Dissociation constant, pKa of the compound; type: physicochemical
Summary of the method: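 Potentiometric titration, at least four runs per compound, of about 1 mM aqueous solutions with ionic strength 0.15 M (KCl). Solutions acidified to pH 1.8 with 0.5 N HCl, then titrated with standardised 0.5 N KOH to pH 10.5, under argon at 25.0 ± 0.1 °C. For poorly soluble compounds, at least five titrations in 15-50 wt% methanol, extrapolated to zero cosolvent (Yasuda-Shedlovsky).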

[5] = Distribution coefficient, log D at pH 1.0 after 4 hrs by shake flask method; type: physicochemical; conditions: octanol/water
Summary of the method: (§2)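 Shake-flask n-octanol/buffer partition at room temperature, pH 1.0 (HCl) or pH 7.4 (phosphate), ionic strength 0.15 M KCl. Phases are presaturated by shaking for 4 h. Solute is about 0.1 mM in the aqueous phase, shaken about 20 min and centrifuged. Aqueous concentration is read by UV at λmax, with at least seven log D values per compound.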

[6] = Distribution coefficient, log D at pH 7.4 after 4 hrs by shake flask method; type: physicochemical; conditions: octanol/water; summary of the method: as §2
Hepatocyte [7] = assay: Antioxidant activity Wistar rat hepatocyte membrane assessed as Fe(3+)-ADP/NADPH-induced lipid peroxidation at 1 mM by TBA assay; type: functional, cell-based; summary of the method: as §1
[8] = Distribution coefficient, log D at pH 7.4 after 4 hrs; type: physicochemical; conditions: octanol/water; summary of the method: as §2
Hepatocyte [9] = assay: Antioxidant activity Wistar rat hepatocyte membrane assessed as Fe(3+)-ADP/NADPH-induced lipid peroxidation at 50 uM by TBA assay; type: functional; summary of the method: as §1

Structure (SMILES)	EC50 (Aorta [2]) [µM]	EC50 (Aorta [3]) [µM]	pKa [4]	logD at 4 h [5]	logD at 4 h [6]	logD at 4 h [8]	IC50 (Hepatocyte [1]) [µM]	Activity (Hepatocyte [7])	Activity (Hepatocyte [9]) [%]
NC(=O)c1c(COC2=C(O)C(=O)OC2C(O)CO)no[n+]1[O-] (configuration not stated)	6	> 100	7.07	-0.99	-1.44		> 1000		
O=C1OC(C(O)CO)C(OCCCCC(CO[N+](=O)[O-])O[N+](=O)[O-])=C1O (configuration not stated)	0.72	> 100	7.64	0.78	0.66		28		
O=C1O[C@H]([C@@H](O)CO)C(O)=C1O [ASCORBIC ACID]				-1.65					77
COC1=C(O)[C@@H]([C@@H](O)CO)OC1=O			3.23	-1.44		< -2		inactive	
COC1=C(O)C(=O)O[C@@H]1[C@@H](O)CO			7.54	-1.41	-1.61		> 1000		
O=C1OC(C(O)CO)C(OCCCCCCO[N+](=O)[O-])=C1O (configuration not stated)	2.1	> 100	7.6	0.86	0.76		80		

Now from value to molecule, other results behind:

EC50 (Aorta [2]) [µM]	EC50 (Aorta [3]) [µM]	pKa [4]	logD at 4 h [5]	logD at 4 h [6]	logD at 4 h [8]	Structure (SMILES)	IC50 (Hepatocyte [1]) [µM]	Activity (Hepatocyte [7])	Activity (Hepatocyte [9]) [%]
32	> 100	3.44	1.71	-1.35		O=C1OC(C(O)CO)C(O)=C1OCCCOc1no[n+]([O-])c1-c1ccccc1 (configuration not stated)	392		
0.034	7	7.62	1.18	0.98		O=C1OC(C(O)CO)C(OCCCOc2no[n+]([O-])c2S(=O)(=O)c2ccccc2)=C1O (configuration not stated)	80		
3.8	80.9	7.6	1.53	1.13		O=C1OC(C(O)CO)C(OCCCOc2no[n+]([O-])c2-c2ccccc2)=C1O (configuration not stated)	17		
		3.19	-0.26		< -2	O=C1OC(C(O)CO)C(O)=C1OCCCO[N+](=O)[O-] (configuration not stated)		inactive	
55	> 100	7.55	-0.48	-0.55		O=C1OC(C(O)CO)C(OCCCO[N+](=O)[O-])=C1O (configuration not stated)	454		
7.1	> 100	3.56	0.84	-1.93		O=C1OC(C(O)CO)C(O)=C1OCCCCCCO[N+](=O)[O-] (configuration not stated)	> 1000		
